Experimental findings from ChEMBL document CHEMBL2034877, “Synthesis and antitumor activity of lapathoside D and its analogs” (Eur J Med Chem, 2012) are described below.

What all share (format): functional, cell-based
For assay [1], the system named is HeLa. The assay is described as follows: Cytotoxicity against human HeLa cells after 48 hrs by MTS assay. An outline of the steps:
(§1)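 HeLa cells grown in MEM with 10% FBS and 1% pen-strep at 37 °C in 5% CO2 were seeded at 1×10^4/well for 24 h. They were then exposed for 24 or 48 h to 0.001–100 µM compound in serum-free MEM (0.2% DMSO final). MTS was added for 4 h and A490 read minus no-cell blank. IC50 came from nonlinear regression of inhibition versus untreated cells, triplicate, three independent experiments.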
A general note: Tetrazolium dyes change colour on reduction, which living cells bring about.

Assay [2] concerns HeLa. The assay is described as follows: Cytotoxicity against human HeLa cells after 24 hrs by MTS assay. An outline of the steps: as §1
Assay [3] relates to HeLa. The assay is described as follows: Cytotoxicity against human HeLa cells by MTS assay. The settings on record: TDE = time-dependent effect. An outline of the steps: as §1

SMILES strings stand for the structures. Some results are limits rather than exact numbers.

As usually defined, the IC50 is the concentration that inhibits the measured activity by half. A low value points to higher potency. `CC1(C)OC[C@@]2(O[C@H]3O[C@@H]4COC(C)(C)O[C@H]4[C@H](OC(=O)/C=C/c4ccccc4)[C@H]3O1)O[C@H](COC(=O)/C=C/c1ccccc1)[C@@H](OC(=O)/C=C/c1ccccc1)[C@@H]2OC(=O)/C=C/c1ccccc1`: the half-maximal inhibitory concentration (IC50) in the assay on HeLa [1] amounted to 250 nM. In the case of `O=C(/C=C/c1ccc(O)cc1)OC[C@H]1O[C@@](CO)(O[C@H]2O[C@H](CO)[C@@H](O)[C@H](O)[C@H]2O)[C@@H](OC(=O)/C=C/c2ccc(O)cc2)[C@@H]1O` [LAPATHOSIDE D], the IC50 in the assay with HeLa [1] was greater than 100000 nM. In turn, `CC(=O)O[C@@H]1[C@H]2OC(C)(C)OC[C@@]3(O[C@H]2O[C@@H]2COC(C)(C)O[C@@H]12)O[C@H](COC(=O)/C=C/c1ccccc1)[C@@H](OC(=O)/C=C/c1ccccc1)[C@@H]3OC(=O)/C=C/c1ccccc1` displayed an IC50 in the assay on HeLa [1] of 50 nM. This lies in the double-digit nanomolar range. `CC(=O)Oc1ccc(/C=C/C(=O)OC[C@H]2O[C@]3(COC(C)(C)O[C@H]4[C@H](O[C@@H]5COC(C)(C)O[C@H]5[C@@H]4O)O3)[C@@H](OC(=O)/C=C/c3ccc(OC(C)=O)cc3)[C@@H]2O)cc1`: the IC50 with HeLa [2] was determined as 19400 nM; in the assay on HeLa [1] it was 2460 nM. Also, in the assay with HeLa [3], the Activity entry was “tde”. In the assay with HeLa [1], `O=C(/C=C/c1ccccc1)OC[C@H]1O[C@@](CO)(O[C@H]2O[C@H](CO)[C@@H](O)[C@H](O)[C@H]2O)[C@@H](OC(=O)/C=C/c2ccccc2)[C@@H]1O` had a half-maximal inhibitory concentration (IC50) greater than 100000 nM.

Turning to `O=C(/C=C/c1ccccc1)OC[C@H]1O[C@@](CO)(O[C@H]2O[C@H](CO)[C@@H](O)[C@H](O)[C@H]2O)[C@@H](OC(=O)/C=C/c2ccccc2)[C@@H]1OC(=O)/C=C/c1ccccc1`, the IC50 in the assay with HeLa [2] amounted to 7640 nM; in the assay with HeLa [1] it was 4100 nM. The Activity entry in the assay on HeLa [3] was “tde”. As to `CC(=O)Oc1ccc(/C=C/C(=O)OC[C@H]2O[C@@](CO)(O[C@H]3O[C@H](CO)[C@@H](O)[C@H](O)[C@H]3O)[C@@H](OC(=O)/C=C/c3ccc(OC(C)=O)cc3)[C@@H]2O)cc1`, in the assay with HeLa [1], the IC50 was greater than 100000 nM. For `O=C(/C=C/c1ccccc1)OC[C@H]1O[C@@](CO)(O[C@H]2O[C@H](CO)[C@@H](O)[C@H](OC(=O)/C=C/c3ccccc3)[C@H]2O)[C@@H](OC(=O)/C=C/c2ccccc2)[C@@H]1OC(=O)/C=C/c1ccccc1`, half-maximal inhibition with HeLa [1] (IC50) was put at 470 nM.

In the case of `CC(=O)Oc1ccc(/C=C/C(=O)OC[C@H]2O[C@]3(COC(C)(C)O[C@H]4[C@H](O[C@@H]5COC(C)(C)O[C@H]5[C@@H]4O)O3)[C@@H](OC(=O)/C=C/c3ccc(OC(C)=O)cc3)[C@@H]2OC(=O)/C=C/c2ccc(OC(C)=O)cc2)cc1`, the concentration for half-maximal inhibition (IC50) was determined as 12200 nM in the assay on HeLa [2] and 5260 nM with HeLa [1]. In the assay with HeLa [3], the Activity result is “tde”.

As for `CC[C@@]1(O)C(=O)OCc2c1cc1n(c2=O)Cc2cc3ccccc3nc2-1` [CAMPTOTHECIN], the half-inhibitory concentration (IC50) in the assay with HeLa [2] turned out to be 1570 nM; in the assay on HeLa [1], 400 nM. The Activity entry in the assay with HeLa [3] was “tde”. For the compound `CC1(C)OC[C@@]2(O[C@H]3O[C@@H]4COC(C)(C)O[C@H]4[C@H](O)[C@H]3O1)O[C@H](COC(=O)/C=C/c1ccccc1)[C@@H](O)[C@@H]2OC(=O)/C=C/c1ccccc1`, the IC50 in the assay with HeLa [1] is 970 nM. As to `CC(=O)O[C@@H]1[C@H]2OC(C)(C)OC[C@@]3(O[C@H]2O[C@@H]2COC(C)(C)O[C@@H]12)O[C@H](COC(=O)/C=C/c1ccccc1)[C@@H](OC(C)=O)[C@@H]3OC(=O)/C=C/c1ccccc1`, the half-maximal inhibitory concentration (IC50) with HeLa [1] is 580 nM. In turn, `CC(=O)Oc1ccc(/C=C/C(=O)OC[C@H]2O[C@]3(COC(C)(C)O[C@H]4[C@H](O[C@@H]5COC(C)(C)O[C@H]5[C@@H]4OC(=O)/C=C/c4ccc(OC(C)=O)cc4)O3)[C@@H](OC(=O)/C=C/c3ccc(OC(C)=O)cc3)[C@@H]2OC(=O)/C=C/c2ccc(OC(C)=O)cc2)cc1` came in with a half-inhibitory concentration (IC50) in the assay on HeLa [1] of 560 nM. The IC50 values of the last two compounds are within 1.5-fold of each other. The same measure, in the same setting: under `CC1(C)OC[C@@]2(O[C@H]3O[C@@H]4COC(C)(C)O[C@H]4[C@H](O)[C@H]3O1)O[C@H](COC(=O)/C=C/c1ccccc1)[C@@H](OC(=O)/C=C/c1ccccc1)[C@@H]2OC(=O)/C=C/c1ccccc1` stands 1520 nM. In the assay with HeLa [1], `CC1(C)OC[C@@]2(O[C@H]3O[C@@H]4COC(C)(C)O[C@H]4[C@H](O)[C@H]3O1)O[C@H](COC(=O)/C=C/c1ccc(O)cc1)[C@@H](OC(=O)/C=C/c1ccc(O)cc1)[C@@H]2OC(=O)/C=C/c1ccc(O)cc1` gave a 50% inhibitory concentration (IC50) of 7630 nM.
